From ChEMBL document CHEMBL4715745, “Synthesis and biological evaluation of novel FK228 analogues as potential isoform selective HDAC inhibitors” (Eur J Med Chem, 2016)

Experiments:
NCI-H460 = test: Growth inhibition of human NCI-H460 cells measured after 48 hrs by sulforhodamine B assay; assay type: functional
Outline: (§1)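 Panel of 39 human cancer cell lines tested at the Japanese Foundation for Cancer Research. Five concentrations per compound, spanning 10⁻¹¹–10⁻⁷ M, 10⁻¹⁰–10⁻⁶ M or 10⁻⁸–10⁻⁴ M, were used to build dose-response curves. GI₅₀ is the concentration giving 50% growth inhibition relative to control.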

St-4 = test: Growth inhibition of human St-4 cells measured after 48 hrs by sulforhodamine B assay; assay type: functional; outline: as §1
RXF 631 = test: Growth inhibition of human RXF 631 cells measured after 48 hrs by sulforhodamine B assay; assay type: functional; outline: as §1
ACHN = test: Growth inhibition of human ACHN cells measured after 48 hrs by sulforhodamine B assay; assay type: functional; outline: as §1
NCI-H226 = test: Growth inhibition of human NCI-H226 cells measured after 48 hrs by sulforhodamine B assay; assay type: functional; outline: as §1
MDA-MB-231 = test: Growth inhibition of human MDA-MB-231 cells measured after 48 hrs by sulforhodamine B assay; assay type: functional; outline: as §1
MKN-7 = test: Growth inhibition of human MKN-7 cells measured after 48 hrs by sulforhodamine B assay; assay type: functional; outline: as §1
LOX IMVI = test: Growth inhibition of human LOX IMVI cells measured after 48 hrs by sulforhodamine B assay; assay type: functional; outline: as §1
KM12 = test: Growth inhibition of human KM12 cells measured after 48 hrs by sulforhodamine B assay; assay type: functional; outline: as §1
Histone deacetylase 1 = Histone deacetylase 1 (Homo sapiens, UniProt Q13547); test: Inhibition of human HDAC1 expressed in 293T cells using Ac-KGLGK(Ac)-MCA as substrate incubated for 30 mins in presence of 0.1 mM DTT by fluorescence plate reader assay; design: species or system HEK293T
HCC 2998 = test: Growth inhibition of human HCC 2998 cells measured after 48 hrs by sulforhodamine B assay; assay type: functional; outline: as §1
[1] = Growth inhibition of human HBC4 cells measured after 48 hrs by sulforhodamine B assay; assay type: functional; outline: as §1
MKN-45 = test: Growth inhibition of human MKN-45 cells measured after 48 hrs by sulforhodamine B assay; assay type: functional; outline: as §1
PC-3 = test: Growth inhibition of human PC-3 cells measured after 48 hrs by sulforhodamine B assay; assay type: functional; outline: as §1
HCT-116 = test: Growth inhibition of human HCT-116 cells measured after 48 hrs by sulforhodamine B assay; assay type: functional; outline: as §1
DMS-114 = test: Growth inhibition of human DMS-114 cells measured after 48 hrs by sulforhodamine B assay; assay type: functional; outline: as §1
MCF7 = test: Growth inhibition of human MCF7 cells measured after 48 hrs by sulforhodamine B assay; assay type: functional; outline: as §1
MKN-28 = test: Growth inhibition of human MKN-28 cells measured after 48 hrs by sulforhodamine B assay; assay type: functional; outline: as §1
A549 = test: Growth inhibition of human A549 cells measured after 48 hrs by sulforhodamine B assay; assay type: functional; outline: as §1
[2] = Growth inhibition of human HBC5 cells measured after 48 hrs by sulforhodamine B assay; assay type: functional; outline: as §1
U-251 = test: Growth inhibition of human U-251 cells measured after 48 hrs by sulforhodamine B assay; assay type: functional; outline: as §1
MKN-1 = test: Growth inhibition of human MKN-1 cells measured after 48 hrs by sulforhodamine B assay; assay type: functional; outline: as §1
OVCAR-5 = test: Growth inhibition of human OVCAR-5 cells measured after 48 hrs by sulforhodamine B assay; assay type: functional; outline: as §1
SK-OV-3 = test: Growth inhibition of human SK-OV-3 cells measured after 48 hrs by sulforhodamine B assay; assay type: functional; outline: as §1
OVCAR-4 = test: Growth inhibition of human OVCAR-4 cells measured after 48 hrs by sulforhodamine B assay; assay type: functional; outline: as §1
MKN-74 = test: Growth inhibition of human MKN-74 cells measured after 48 hrs by sulforhodamine B assay; assay type: functional; outline: as §1
SNB-78 = test: Growth inhibition of human SNB-78 cells measured after 48 hrs by sulforhodamine B assay; assay type: functional; outline: as §1
SNB-75 = test: Growth inhibition of human SNB-75 cells measured after 48 hrs by sulforhodamine B assay; assay type: functional; outline: as §1
DU-145 = test: Growth inhibition of human DU-145 cells measured after 48 hrs by sulforhodamine B assay; assay type: functional; outline: as §1
[3] = Selectivity index, ratio of IC50 for mouse HDAC6 expressed in 293T cells to IC50 for human HDAC1 expressed in 293T cells using Ac-KGLGK(Ac)-MCA as substrate incubated for 30 mins in presence of 0.1 mM DTT by fluorescence plate reader assay; conditions: 0.5 h
Outline: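 Ratio of HDAC6 IC₅₀ to HDAC1 IC₅₀, taken as selectivity for class I HDAC1 over class II HDAC6. Both enzyme assays were run in the presence of 0.1 mM DTT.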

OVCAR-8 = test: Growth inhibition of human OVCAR-8 cells measured after 48 hrs by sulforhodamine B assay; assay type: functional; outline: as §1
[4] = biological target: T1, Protein deacetylase HDAC6 (Mus musculus, UniProt Q9Z2V5); test: Inhibition of mouse HDAC6 expressed in 293T cells using Ac-KGLGK(Ac)-MCA as substrate incubated for 30 mins in presence of 0.1 mM DTT by fluorescence plate reader assay; design: species or system HEK293T
T1 sequence (Q9Z2V5 whole entry): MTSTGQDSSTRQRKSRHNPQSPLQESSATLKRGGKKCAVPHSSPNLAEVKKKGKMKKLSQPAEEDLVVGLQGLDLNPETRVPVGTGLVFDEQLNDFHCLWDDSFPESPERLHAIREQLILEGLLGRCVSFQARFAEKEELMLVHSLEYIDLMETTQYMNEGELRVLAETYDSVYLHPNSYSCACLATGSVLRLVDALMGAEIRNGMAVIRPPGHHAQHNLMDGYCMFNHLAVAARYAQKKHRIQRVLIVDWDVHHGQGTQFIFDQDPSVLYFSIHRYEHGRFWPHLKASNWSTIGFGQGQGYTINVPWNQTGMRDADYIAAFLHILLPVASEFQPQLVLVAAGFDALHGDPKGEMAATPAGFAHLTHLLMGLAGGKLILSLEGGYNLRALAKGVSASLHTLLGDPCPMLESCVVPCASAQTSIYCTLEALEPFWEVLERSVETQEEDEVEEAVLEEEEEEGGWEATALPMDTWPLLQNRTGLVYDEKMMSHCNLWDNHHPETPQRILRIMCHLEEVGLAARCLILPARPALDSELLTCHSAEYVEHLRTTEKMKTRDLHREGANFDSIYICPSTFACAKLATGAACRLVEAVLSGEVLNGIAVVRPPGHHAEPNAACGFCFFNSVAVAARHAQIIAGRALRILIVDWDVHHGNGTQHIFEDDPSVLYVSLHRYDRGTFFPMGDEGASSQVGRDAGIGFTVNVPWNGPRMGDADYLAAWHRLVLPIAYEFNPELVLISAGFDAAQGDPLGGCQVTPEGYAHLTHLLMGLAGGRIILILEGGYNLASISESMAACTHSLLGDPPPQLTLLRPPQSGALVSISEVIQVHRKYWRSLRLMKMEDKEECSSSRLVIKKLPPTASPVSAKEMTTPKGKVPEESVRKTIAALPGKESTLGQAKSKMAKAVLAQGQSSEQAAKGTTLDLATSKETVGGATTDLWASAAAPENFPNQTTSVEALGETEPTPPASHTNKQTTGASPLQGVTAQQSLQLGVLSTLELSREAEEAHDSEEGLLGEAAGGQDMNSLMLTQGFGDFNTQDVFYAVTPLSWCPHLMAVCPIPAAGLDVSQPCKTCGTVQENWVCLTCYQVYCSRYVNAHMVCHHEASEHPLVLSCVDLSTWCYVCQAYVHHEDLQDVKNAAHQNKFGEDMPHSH
Outline: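 HDAC enzyme assay run in the presence of 0.1 mM dithiothreitol (DTT); IC₅₀ determined.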

OVCAR-3 = test: Growth inhibition of human OVCAR-3 cells measured after 48 hrs by sulforhodamine B assay; assay type: functional; outline: as §1
SF-539 = test: Growth inhibition of human SF-539 cells measured after 48 hrs by sulforhodamine B assay; assay type: functional; outline: as §1
[5] = Growth inhibition of human BSY1 cells measured after 48 hrs by sulforhodamine B assay; assay type: functional; conditions: BSY-1; outline: as §1
DMS-273 = test: Growth inhibition of human DMS-273 cells measured after 48 hrs by sulforhodamine B assay; assay type: functional; outline: as §1
NCI-H23 = test: Growth inhibition of human NCI-H23 cells measured after 48 hrs by sulforhodamine B assay; assay type: functional; outline: as §1
HT-29 = test: Growth inhibition of human HT-29 cells measured after 48 hrs by sulforhodamine B assay; assay type: functional; outline: as §1
NCI-H522 = test: Growth inhibition of human NCI-H522 cells measured after 48 hrs by sulforhodamine B assay; assay type: functional; outline: as §1
HCT-15 = test: Growth inhibition of human HCT-15 cells measured after 48 hrs by sulforhodamine B assay; assay type: functional; outline: as §1
SF-295 = test: Growth inhibition of human SF-295 cells measured after 48 hrs by sulforhodamine B assay; assay type: functional; outline: as §1
SF-268 = test: Growth inhibition of human SF-268 cells measured after 48 hrs by sulforhodamine B assay; assay type: functional; outline: as §1

Sequence of Histone deacetylase 1 (Q13547 whole entry): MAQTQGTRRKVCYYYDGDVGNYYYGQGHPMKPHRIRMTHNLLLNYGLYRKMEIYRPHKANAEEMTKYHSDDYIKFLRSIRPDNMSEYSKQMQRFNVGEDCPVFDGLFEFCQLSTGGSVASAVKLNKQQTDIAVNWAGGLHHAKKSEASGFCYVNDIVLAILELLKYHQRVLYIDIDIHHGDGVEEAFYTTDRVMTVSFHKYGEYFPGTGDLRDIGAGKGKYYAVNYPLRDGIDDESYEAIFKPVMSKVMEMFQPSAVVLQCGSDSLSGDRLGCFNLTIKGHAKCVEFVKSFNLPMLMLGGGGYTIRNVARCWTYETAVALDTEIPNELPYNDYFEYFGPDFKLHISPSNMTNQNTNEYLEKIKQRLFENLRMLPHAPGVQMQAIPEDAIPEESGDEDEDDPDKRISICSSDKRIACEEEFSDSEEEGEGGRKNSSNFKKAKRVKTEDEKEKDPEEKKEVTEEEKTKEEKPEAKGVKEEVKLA

CC(C)C[C@H]1NC(=O)[C@H]2CSSCC/C=C/[C@H](CC(=O)N[C@H](C(C)C)C(=O)N2)OC(=O)CNC1=O
GI50 (NCI-H460): 0.039 µM | GI50 (St-4): 0.23 µM | GI50 (RXF 631): 0.068 µM | GI50 (ACHN): 0.2 µM | GI50 (NCI-H226): 0.059 µM | GI50 (MDA-MB-231): 0.039 µM | GI50 (MKN-7): 0.28 µM | GI50 (LOX IMVI): 0.023 µM | GI50 (KM12): 0.033 µM | IC50 (Histone deacetylase 1): 0.00096 µM | GI50 (HCC 2998): 0.027 µM | GI50 [1]: 0.07 µM | GI50 (MKN-45): 0.24 µM | GI50 (PC-3): 0.069 µM | GI50 (HCT-116): 0.022 µM | GI50 (DMS-114): 0.036 µM | GI50 (MCF7): 0.052 µM | GI50 (MKN-28): 0.27 µM | GI50 (A549): 0.023 µM | GI50 [2]: 0.27 µM | GI50 (U-251): 0.01 µM | GI50 (MKN-1): 0.021 µM | GI50 (OVCAR-5): 0.031 µM | GI50 (SK-OV-3): 0.023 µM | GI50 (OVCAR-4): 0.087 µM | GI50 (MKN-74): 0.044 µM | GI50 (SNB-78): 0.03 µM | GI50 (SNB-75): 0.043 µM | GI50 (DU-145): 0.037 µM | Ratio IC50 [3]: 8804 | GI50 (OVCAR-8): 0.042 µM | IC50 [4]: 8.45 µM | GI50 (OVCAR-3): 0.04 µM | GI50 (SF-539): 0.057 µM | GI50 [5]: 0.069 µM | GI50 (DMS-273): 0.074 µM | GI50 (NCI-H23): 0.039 µM | GI50 (HT-29): 0.033 µM | GI50 (NCI-H522): 0.01 µM | GI50 (HCT-15): 0.59 µM | GI50 (SF-295): 1.1 µM | GI50 (SF-268): 0.011 µM

CC(C)[C@H]1NC(=O)C[C@H]2/C=C/CCSSC[C@@H](NC1=O)C(=O)N[C@@H](C)C(=O)NCC(=O)O2
GI50 (NCI-H460): 43 µM | GI50 (St-4): 62 µM | GI50 (RXF 631): 100 µM | GI50 (ACHN): 100 µM | GI50 (NCI-H226): 21 µM | GI50 (MDA-MB-231): 16 µM | GI50 (MKN-7): 43 µM | GI50 (LOX IMVI): 4.5 µM | GI50 (KM12): 15 µM | IC50 (Histone deacetylase 1): 0.184 µM | GI50 (HCC 2998): 13 µM | GI50 [1]: 17 µM | GI50 (MKN-45): 100 µM | GI50 (PC-3): 13 µM | GI50 (HCT-116): 11 µM | GI50 (DMS-114): 15 µM | GI50 (MCF7): 17 µM | GI50 (MKN-28): 24 µM | GI50 (A549): 18 µM | GI50 [2]: 21 µM | GI50 (U-251): 17 µM | GI50 (MKN-1): 14 µM | GI50 (OVCAR-5): 15 µM | GI50 (SK-OV-3): 16 µM | GI50 (OVCAR-4): 22 µM | GI50 (MKN-74): 18 µM | GI50 (SNB-78): 13 µM | GI50 (SNB-75): 14 µM | GI50 (DU-145): 15 µM | Ratio IC50 [3]: 6 | GI50 (OVCAR-8): 31 µM | IC50 [4]: 1.02 µM | GI50 (OVCAR-3): 16 µM | GI50 (SF-539): 15 µM | GI50 [5]: 27 µM | GI50 (DMS-273): 47 µM | GI50 (NCI-H23): 27 µM | GI50 (HT-29): 12 µM | GI50 (NCI-H522): 1.7 µM | GI50 (HCT-15): 100 µM | GI50 (SF-295): 51 µM | GI50 (SF-268): 17 µM
